Source: PubChem BioAssay (several laboratories)
Only some compounds are listed: those with a hit (about 1.7% of all), similar ones and a draw of the others.
Rpn11 inh: inhibitors of human proteasome Rpn11; 360,000 tested, 0.59% active; AID 588493; inhibition, % at 20 µM; O00487; human 26S proteasome, Ub4-pepOG fluorescence polarization; 20S core pre-blocked with epoxomicin;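 active means inhibition at 20 µM, scaled to each plate's controls, above about 33%, limit read from the data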
Target sequence (O00487 whole entry, looked up): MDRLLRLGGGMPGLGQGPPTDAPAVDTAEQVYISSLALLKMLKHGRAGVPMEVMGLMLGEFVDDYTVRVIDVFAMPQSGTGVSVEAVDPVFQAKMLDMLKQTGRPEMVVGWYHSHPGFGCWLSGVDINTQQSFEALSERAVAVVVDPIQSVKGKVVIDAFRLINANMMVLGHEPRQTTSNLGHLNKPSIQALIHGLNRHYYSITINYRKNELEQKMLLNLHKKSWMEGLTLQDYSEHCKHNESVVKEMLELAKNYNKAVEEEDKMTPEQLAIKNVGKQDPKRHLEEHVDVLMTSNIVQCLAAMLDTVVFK
TPT1 inh: C. albicans TPT1 enzyme inhibition | inhibition, % at 5 µM | 300,000 tested, 0.81% active | AID 1962 | recombinant caTPT1, FP RNA substrate dephosphorylation;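 active means inhibition above the mean of all tested compounds plus 3 SD, set per screening campaign, cut at about 24% in these data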;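 further: plate controls were DMSO alone for no effect and ferristatin control at 100 nM for full effect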
HNF4A DNA FP: change in binding of human HNF4 alpha to DNA | 360,000 tested, 0.3% active | AID 1224865 | HNF4a-FITC DNA binding, fluorescence polarization, 1 h | P41235 | activity change, % at 10 µM; in the data active means activity change above about 30%, passing the limit was not always enough
CSN inh: CSN deneddylation inhibition | Purified CSN, SCF-Nedd8-OG deneddylation, fluorescence polarization | inhibition, % at 12.5 µM | 360,000 tested, 0.38% active | AID 651999;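 active means pattern-corrected inhibition above about 35%, with an unprinted fluorescence ratio check between 0.5 and 1.5, limit read from the data, passing the limit was not always enough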;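 further: 0% = enzyme with substrate and 100% = substrate without enzyme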
Target sequence (Q92905 whole entry, looked up, one chain of several): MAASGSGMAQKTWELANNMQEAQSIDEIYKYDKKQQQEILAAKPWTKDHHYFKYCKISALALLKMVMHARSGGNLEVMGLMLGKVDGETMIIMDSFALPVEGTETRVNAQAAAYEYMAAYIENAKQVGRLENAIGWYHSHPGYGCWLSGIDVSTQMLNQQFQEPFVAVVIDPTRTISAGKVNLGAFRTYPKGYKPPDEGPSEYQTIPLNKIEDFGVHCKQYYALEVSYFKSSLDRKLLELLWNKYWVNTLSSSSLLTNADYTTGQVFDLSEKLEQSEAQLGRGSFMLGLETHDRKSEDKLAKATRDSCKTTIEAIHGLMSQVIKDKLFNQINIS
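Schedule: reaction 90 min, room temperature / Assay system: HEK293T-derived human Csn5 enzyme / Input: Csn5 at 0.24 nM final / Measure: inhibition of Csn5 cleavage, % / Control set: substrate-only high control, full reaction low control / Technique: fluorescence polarization of the substrate / Buffer or medium: Tris/NaCl/DTT buffer, pH 7.5 / Reagent: SCFSkp2-Nedd8OG substrate at 10 nM final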
IDE cell activ: boosts human insulin-degrading enzyme activity in HEK cells; P14735; FAbeta-B cleavage, fluorescence polarization; 0% vehicle, 100% cell-free pure enzyme wells; activation, % at 5.96 µM; 340,000 tested, 0.073% active;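 active means activation above the mean of all tested compounds plus 3 SD, set per screening campaign, cut at about 17% in these data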
IDE cell inh: cellular human IDE inhibition. P14735. HEK cells, FAbetaB cleavage, fluorescence polarization. inhibition, % at 5.59 µM. 320,000 tested, 0.41% active. AID 434962;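 active means percent inhibition above the average of all tested compounds plus 3 SD, set per screening campaign, cut at about 16% in these data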;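 further: IDE supplied by intact live HEK cells; FP after avidin binding of uncleaved biotin substrate so inhibition keeps polarization high; 0% = DMSO wells and 100% = 60 µM reference IDE inhibitor Ii1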
IDE inh confirm: cellular human IDE inhibition, confirmation. shares compounds with IDE cell inh. inhibition, % at 5.59 µM. HEK cells, FAbetaB cleavage, fluorescence polarization. 1,200 tested, 51% active;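 active means mean inhibition across triplicate wells above the cutoff set by the earlier primary insulin-degrading enzyme screen, cut at about 16% in these data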;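 further: 0% = DMSO wells and 100% = 60 µM reference IDE inhibitor Ii1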
HEK cytotox: kills HEK cells in IDE inhibitor counter-screen; shares compounds with IDE cell inh; HEK293 cytotoxicity, ATP luminescence; inhibition, % at 5.59 µM; 1,200 tested, 28% active; in the data active means inhibition above about 22%;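 further: 0% = vehicle wells and 100% = reference cytotoxic drug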
An asterisk follows results filed as active.

What do the screens show for `O=C(NCCCN1CCOCC1)C(=O)N/N=C/c1ccccc1`?
Rpn11 inh: -1; TPT1 inh: -2; HNF4A DNA FP: 0; CSN inh: 3; IDE cell activ: 5; IDE cell inh: 3

What do the screens show for `O=C(Nc1ccccc1SCC1CSc2nc3ccccc3c(=O)n21)c1ccccc1` (stereo not given)?
Rpn11 inh: -3; TPT1 inh: 0; HNF4A DNA FP: 4; CSN inh: 3; IDE cell activ: -37; IDE cell inh: 18*; IDE inh confirm: 10; HEK cytotox: 20

How did O=C(c1cccs1)N1CCN(Cc2nc(-c3ccccc3)no2)CC1 do in these assays?
Rpn11 inh: -1; HNF4A DNA FP: -2; CSN inh: -3

How did COc1cccc(C(=O)Nc2cccc(-c3nnc(-c4ccccc4)o3)c2)c1 do in these assays?
Rpn11 inh: 0; TPT1 inh: 0; HNF4A DNA FP: 8; CSN inh: 1; IDE cell activ: -12; IDE cell inh: 17*; IDE inh confirm: 1; HEK cytotox: 21

What do the screens show for `CC(=O)Oc1ccc(N2C(=O)c3cccc4c([N+](=O)[O-])ccc(c34)C2=O)cc1`?
Rpn11 inh: -11; TPT1 inh: 6; HNF4A DNA FP: -11; CSN inh: -4; IDE cell activ: -4; IDE cell inh: 18*; IDE inh confirm: 13; HEK cytotox: 68*

How did Cc1nc(N/C(N)=N/S(=O)(=O)c2ccc([N+](=O)[O-])cc2)nc2ccccc12 do in these assays?
Rpn11 inh: -16; TPT1 inh: -2; HNF4A DNA FP: 5; CSN inh: -3; IDE cell activ: -3; IDE cell inh: 22*; IDE inh confirm: 8; HEK cytotox: 4

How did COc1cc(NC(=O)Nc2cccn3nc(COCCO)nc23)cc(OC)c1OC do in these assays?
Rpn11 inh: 3; HNF4A DNA FP: 1; CSN inh: 0

Results for Cc1ccc(N2C(=O)c3cccc4c(N)ccc(c34)C2=O)c2cccnc12 ?
TPT1 inh: 14; HNF4A DNA FP: -103; CSN inh: -78; IDE cell activ: -80; IDE cell inh: 84*; IDE inh confirm: 65*; HEK cytotox: 68*

How did COc1cccc(C(=O)Nc2nc(-c3ccc(S(=O)(=O)N4CCOCC4)cc3)cs2)c1 do in these assays?
Rpn11 inh: -1; TPT1 inh: -2; HNF4A DNA FP: -3; CSN inh: -4; IDE cell activ: -20; IDE cell inh: 40*; IDE inh confirm: 16; HEK cytotox: 58*

How did O=C(NCc1ccco1)c1cccc2c1C(=O)c1ccc(N3CCC(Cc4ccccc4)CC3)cc1S2(=O)=O do in these assays?
Rpn11 inh: -53; HNF4A DNA FP: -25; CSN inh: 14; IDE cell activ: -17; IDE cell inh: 46*; IDE inh confirm: 45*; HEK cytotox: 43*

How did COc1ccc(C(=O)C(=O)N2CCN(C(=O)OCc3ccccc3)CC2)cc1 do in these assays?
HNF4A DNA FP: 1; CSN inh: -5

What do the screens show for `COc1cc(N=Nc2ccccc2C(=O)O)ccc1O`?
Rpn11 inh: 0; TPT1 inh: -4; HNF4A DNA FP: 4; CSN inh: -1; IDE cell activ: 3; IDE cell inh: -3

How did O=C(NCc1cccc(Cl)c1)c1cccc(S(=O)(=O)N2CCCC2)c1 do in these assays?
Rpn11 inh: -11; HNF4A DNA FP: -2; CSN inh: 0; IDE cell activ: -2; IDE cell inh: -6

What do the screens show for `Fc1ccc2[nH]c3c(NCCN4CCOCC4)ncnc3c2c1`?
Rpn11 inh: -1; TPT1 inh: 3; HNF4A DNA FP: -3; CSN inh: 5; IDE cell activ: -1; IDE cell inh: 3

What do the screens show for `Cc1ccccc1-n1sc2cc(F)ccc2c1=O`?
Rpn11 inh: -2; TPT1 inh: -1; HNF4A DNA FP: 5; CSN inh: -6; IDE cell activ: -46; IDE cell inh: 72*; IDE inh confirm: 17*; HEK cytotox: 80*

What do the screens show for `COC(=O)C1=NN(c2ccc(C)cc2)C2C(=O)N(c3ccccc3OC)C(=O)C12` (stereo not given)?
Rpn11 inh: -2; TPT1 inh: 0; HNF4A DNA FP: 7; CSN inh: -3; IDE cell activ: 1; IDE cell inh: 1

How did COc1cc(/C=C/C(O)=C/C(=O)/C=C/c2ccc(O)cc2)ccc1O do in these assays?
HNF4A DNA FP: 122; CSN inh: 108; IDE cell activ: -70; IDE cell inh: 44*; IDE inh confirm: 109*; HEK cytotox: 19

Results for COc1ccc(CN2C(=O)COc3ccccc3C2c2nc3ccccc3[nH]2)cc1 (stereo not given) ?
HNF4A DNA FP: -1; CSN inh: 3

Results for O=C1NC[C@H](CCCCN2C[C@H](Cc3ccccc3)N(Cc3ccccc3)C(=O)C2=O)N(CCC2CCCCC2)C1=O ?
HNF4A DNA FP: 0; CSN inh: -5

What do the screens show for `COc1ccc(Cl)cc1NC(=O)C1CCCN(c2cc(C)nc3ncnn23)C1` (stereo not given)?
Rpn11 inh: -5; TPT1 inh: -1; HNF4A DNA FP: 4; CSN inh: -2; IDE cell activ: -27; IDE cell inh: 16*; IDE inh confirm: 13; HEK cytotox: 9

Results for c1ccc2c(c1)[nH]c1c(N3CCCC3)ncnc12 ?
Rpn11 inh: -1; TPT1 inh: -1; HNF4A DNA FP: -2; CSN inh: 1; IDE cell activ: -12; IDE cell inh: 16*; IDE inh confirm: 10; HEK cytotox: 49*

Results for COc1cc(/C=C/C(=O)Nc2cc(C(F)(F)F)ccc2Cl)cc(OC)c1OC ?
Rpn11 inh: 1; TPT1 inh: -7; HNF4A DNA FP: 3; CSN inh: -2; IDE cell activ: -5; IDE cell inh: 17*; IDE inh confirm: 4; HEK cytotox: 16

Results for O=c1oc2c3c4c(cc2c(C(F)(F)F)c1CCN1CCOCC1)CCCN4CCC3 ?
TPT1 inh: -1; HNF4A DNA FP: -19; CSN inh: 12; IDE cell activ: -49; IDE cell inh: 37*; IDE inh confirm: 68*; HEK cytotox: 10

How did CCNC(=S)N1CCN(c2nc(-c3ccc(F)cc3)cs2)CC1 do in these assays?
Rpn11 inh: -3; TPT1 inh: -3; HNF4A DNA FP: -1; CSN inh: 2; IDE cell activ: -16; IDE cell inh: 19*; IDE inh confirm: 6; HEK cytotox: 15

How did Cc1cccn2c(=O)c(C=O)c(NCc3ccccc3)nc12 do in these assays?
Rpn11 inh: -19; TPT1 inh: 0; HNF4A DNA FP: 3; CSN inh: 1; IDE cell inh: 1
